Laboratory results taken from PubChem BioAssay.
Active and inactive are the calls of the source.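 The calls were made as follows, unless noted: active = viability at or under a set limit in both replicates, limit being median viability minus 3 SD (cut at about 48% in these data, passing the limit was not always enough); inconclusive = at or under the limit in just one replicate; inactive = at or above the limit in both replicates.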

Experiments:
[1] = biological target: Pantothenate synthetase (Mycobacterium tuberculosis (strain ATCC 25618 / H37Rv)) (UniProt P9WIL5); test: Recombinant Mtb pantothenate synthetase (PanC) inhibitors, coupled enzyme, confirmatory (AID 375; call rule not given here;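 also: 0% = full reaction with vehicle and 100% = no enzyme background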); conditions: coupled enzyme assay; at 10 µM, stronger effect = higher value
Sequence of Pantothenate synthetase (Mycobacterium tuberculosis (strain ATCC 25618 / H37Rv)) (P9WIL5 whole entry, looked up): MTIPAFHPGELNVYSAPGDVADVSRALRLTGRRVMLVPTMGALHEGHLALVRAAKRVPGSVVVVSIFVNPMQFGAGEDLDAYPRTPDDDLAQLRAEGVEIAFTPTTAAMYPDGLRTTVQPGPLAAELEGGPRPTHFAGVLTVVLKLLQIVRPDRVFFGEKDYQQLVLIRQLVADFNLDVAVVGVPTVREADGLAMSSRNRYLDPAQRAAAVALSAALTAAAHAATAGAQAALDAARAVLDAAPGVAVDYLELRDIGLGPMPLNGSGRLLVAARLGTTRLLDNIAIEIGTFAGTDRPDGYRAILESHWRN

[2] = reducers of endogenous Her2 protein level, primary screen, SKBR3 breast tumor cells, AlphaScreen, ATP viability (AID 461;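 active = Her2 level under about 52% in both replicate screens, with viability over 70% of control, limit read from the data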;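 as to Her2 level: lower value means less Her2 protein in the cells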;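 as to viability: percent of carrier control wells set as 100% viability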); conditions: 18-24 h, measured here: SKBR3 viability, ATP luminescence, at 10 µM
[3] = biological target: Receptor tyrosine-protein kinase erbB-2 (Homo sapiens) (UniProt P04626); test: as above; conditions: 18-24 h, at 10 µM, stronger effect = lower value
Sequence of Receptor tyrosine-protein kinase erbB-2 (Homo sapiens) (P04626 whole entry, looked up): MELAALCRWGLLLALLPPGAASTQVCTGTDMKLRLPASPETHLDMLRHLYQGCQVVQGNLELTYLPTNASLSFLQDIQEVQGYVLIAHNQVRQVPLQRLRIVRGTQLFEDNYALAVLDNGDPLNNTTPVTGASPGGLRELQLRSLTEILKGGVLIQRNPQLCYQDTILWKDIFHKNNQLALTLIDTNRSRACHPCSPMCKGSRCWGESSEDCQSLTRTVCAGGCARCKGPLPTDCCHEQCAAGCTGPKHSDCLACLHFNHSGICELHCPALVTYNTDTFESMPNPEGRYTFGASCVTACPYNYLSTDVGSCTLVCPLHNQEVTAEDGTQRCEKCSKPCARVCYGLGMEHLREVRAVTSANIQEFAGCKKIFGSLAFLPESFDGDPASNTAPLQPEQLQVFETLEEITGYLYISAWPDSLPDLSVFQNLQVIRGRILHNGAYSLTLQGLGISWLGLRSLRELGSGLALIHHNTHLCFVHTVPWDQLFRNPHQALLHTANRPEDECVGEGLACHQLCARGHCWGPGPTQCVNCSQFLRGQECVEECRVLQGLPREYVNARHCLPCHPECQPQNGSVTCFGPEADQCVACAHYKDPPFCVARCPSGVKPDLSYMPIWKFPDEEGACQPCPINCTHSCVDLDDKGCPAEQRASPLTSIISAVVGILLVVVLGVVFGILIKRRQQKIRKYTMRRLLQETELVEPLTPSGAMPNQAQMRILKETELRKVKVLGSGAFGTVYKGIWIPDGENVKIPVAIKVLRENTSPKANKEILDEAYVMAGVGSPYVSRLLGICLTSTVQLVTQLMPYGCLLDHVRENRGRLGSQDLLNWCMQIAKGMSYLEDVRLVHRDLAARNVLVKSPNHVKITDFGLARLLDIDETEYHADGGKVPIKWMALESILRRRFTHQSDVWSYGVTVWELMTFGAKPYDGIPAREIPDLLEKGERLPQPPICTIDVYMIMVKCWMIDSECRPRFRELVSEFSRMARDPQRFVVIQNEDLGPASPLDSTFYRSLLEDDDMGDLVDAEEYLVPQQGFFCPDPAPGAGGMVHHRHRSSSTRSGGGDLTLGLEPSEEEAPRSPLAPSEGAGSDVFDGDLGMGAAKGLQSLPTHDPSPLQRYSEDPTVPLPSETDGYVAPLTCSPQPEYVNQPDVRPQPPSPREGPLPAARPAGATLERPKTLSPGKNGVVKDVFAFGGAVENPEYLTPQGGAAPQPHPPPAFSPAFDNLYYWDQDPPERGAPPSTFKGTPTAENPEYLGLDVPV

[4] = SK-BR-3 cell growth inhibitors, pilot screen, 24 h, human (AID 572;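 active = viability at or below 10% of carrier control in both of two separate runs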;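 also: compound exposure lasted between 18 and 24 h rather than exactly 24 h; 100% = carrier-treated control wells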); conditions: SK-BR-3 viability, CellTiter-Glo luminescence, at 10 µM, stronger effect = lower value
[5] = HUVEC growth inhibition – cell-based, human, primary screen (AID 575;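 active = viability at or below 30% in both replicate assays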;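 also: 100% = median of untreated cell wells with 0.1% DMSO on each plate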); conditions: HUVEC proliferation, CellTiter-Glo luminescence, 72 h; at 10 µM; stronger effect = lower value
Procedure, shortened: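 Assay system: Primary human umbilical vein endothelial cells | Quantity: 1250 cells per well | Medium: Supplemented EBM, 2% fetal bovine serum | Detection: CellTiter-Glo luminescence measuring cellular ATP | Read-out: % viability vs DMSO wells | Plate: Collagen-coated 384-well format | Times: 72 h exposure, 37 °C, 5% CO2, 30 min RT equilibration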

[6] = growth inhibitors of H69AR lung tumor, primary screen, human, duplicate replicates (AID 580); conditions: H69AR lung tumor cells viability, ATP luminescence, 72 h; at 10 µM; stronger effect = lower value;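 also: 100% = mean luminescence of untreated wells and 0% = no signal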
[7] = reversal of MRP1-mediated doxorubicin resistance, pilot screen, H69AR cells, doxorubicin co-treatment (AID 601;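 active = viability loss from added drug above about 55%, and viability with drug at most 40%, in both replicates, limit read from the data, passing the limit was not always enough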); conditions: CellTiter-Glo, 72 h, at 10 µM; for differential viability (reversal): stronger effect = higher value
[8] = 384-well plate pilot, post-Golgi transport modulator project, inhibition of yeast transport mutant growth (AID 636; in the data active = inhibition above about 31%); conditions: absorbance 615 nm, about 18 h, stronger effect = higher value
[9] = growth suppression of yeast trafficking mutant, preliminary HTS, modulators of trafficking downstream of Golgi apparatus project, 1536-format plate, OD 615 nm (AID 637; in the data active = inhibition above about 30%); conditions: yeast transport mutant growth, absorbance 615 nm, 18 h; stronger effect = higher value
[10] = H69AR cells + 2 uM doxorubicin, measured here: viability with 2 uM doxorubicin, stronger effect = lower value
[11] = H69AR cells, compound alone cytotoxicity

Row | Compound | inhibition [1] | viability [2] [%] | Her2 level [3] | viability [4] | viability [5] | viability [6] | differential viability (reversal) ([7]; H69AR cells + 2 uM doxorubicin) | viability [7, 10] [%] | viability [7, 11] [%] | inhibition [8] | inhibition [9]
1 | COc1ccc(OC)c([C@@H](O)[C@H](C)NC(C)(C)C)c1 | 6% (inactive) | 100 | 120% (inactive) | 100% (inactive) | 92.3% (inactive) | 97.5% (inactive) | -0.98% (inactive) | 98.5 | 97.5 |  | 
2 | CN(C)c1cc(N)c2c(n1)CCC2 (tested in a mixture with another compound) | 0% (inactive) | 113 | 134% (inactive) | 113% (inactive) | 102% (inactive) | 86.1% (inactive) | -1.48% (inactive) | 87.6 | 86.1 | -4.49% (inactive) | -5.17% (inactive)
3 | O=C(NCc1ccccn1)c1ccccc1Cl | 0% (inactive) | 91.5 | 76.5% (inactive) | 91.5% (inactive) | 91.2% (inactive) | 98% (inactive) | 16.5% (inactive) | 81.5 | 98 | -7.95% (inactive) | 0.63% (inactive)
4 | O=C(NC1(C(F)(F)F)Oc2ccc(Cl)cc2O1)N1CCC2(CC1)OCCO2 (stereo not drawn) | 1% (inactive) | 91.5 | 87.5% (inactive) | 91.5% (inactive) | 58.5% (inactive) | 27.9% (active) | -23.8% (inactive) | 51.7 | 27.9 | -2.47% (inactive) | -5.56% (inactive)
5 | O=C(COc1ccc2ccccc2c1)N1CCN(C2CCN(Cc3ccccc3)CC2)CC1 | 0% (inactive) | 93 | 92% (inactive) | 93% (inactive) | 62.5% (inactive) | 99.8% (inactive) | 3.83% (inactive) | 96 | 99.8 | -0.13% (inactive) | 1.8% (inactive)
6 | CSc1ccc(CNC2CN3CCC2CC3)cc1 (stereo not drawn) | 0% (inactive) | 89.5 | 93.5% (inactive) | 89.5% (inactive) | 91.2% (inactive) | 89.1% (inactive) | 7.31% (inactive) | 81.8 | 89.1 | -3.47% (inactive) | -3.77% (inactive)
7 | CCCCn1c(O)c(C(CC)=Nc2cccc(C(=O)O)c2)c(=O)[nH]c1=O | 0% (inactive) | 97.5 | 92% (inactive) | 97.5% (inactive) | 96.9% (inactive) | 102% (inactive) | 9.65% (inactive) | 92.6 | 102 | -2.67% (inactive) | -4.13% (inactive)
8 | O=c1c2ccccc2nc(CSc2ncnc3nc[nH]c23)n1-c1ccccc1 | 0% (inactive) | 96 | 97.5% (inactive) | 96% (inactive) | 87.6% (inactive) | 80.9% (inactive) | -8.74% (inactive) | 89.6 | 80.9 | -1.92% (inactive) | -10.5% (inactive)
9 | COc1ccc(OC)c(C(O)C(C)N)c1 (stereo not drawn) | 0% (inactive) | 104 | 118% (inactive) | 104% (inactive) | 108% (inactive) | 98.1% (inactive) | -7.17% (inactive) | 105 | 98.1 |  | 
10 | Cc1ccc(-c2nc(CS(=O)CC(=O)N3CCC4(CC3)OCCO4)c(C)o2)cc1 (stereo not drawn) | 0% (inactive) | 92.5 | 99% (inactive) | 92.5% (inactive) | 96.4% (inactive) | 85.1% (inactive) | -10.6% (inactive) | 95.7 | 85.1 | -4.42% (inactive) | -0.79% (inactive)
11 | Cc1ccc(CS(=O)(=O)CCC(=O)N2CCC3(CC2)OCCO3)cc1 | 7% (inactive) | 106 | 118% (inactive) | 106% (inactive) | 121% (inactive) | 97.7% (inactive) | 9.99% (inactive) | 87.7 | 97.7 | -4.87% (inactive) | -0.82% (inactive)
12 | O=C(Cn1c2c(c(-c3ccccc3Cl)cc1=O)CCC2)N1CCC2(CC1)OCCO2 | 6% (inactive) | 102 | 115% (inactive) | 102% (inactive) | 108% (inactive) | 96.8% (inactive) | -15.4% (inactive) | 112 | 96.8 | -1.18% (inactive) | -6.61% (inactive)
13 | C=CCn1c(O)c(C(C)=NCCCO)c(=O)[nH]c1=O | 0% (inactive) | 93 | 114% (inactive) | 93% (inactive) | 107% (inactive) | 94.3% (inactive) | 2.26% (inactive) | 92.1 | 94.3 | -4.94% (inactive) | -8.5% (inactive)
14 | C[C@@]1(CO)[C@H](O)CC[C@@]2(C)[C@H]1CC[C@H]1C[C@@H]3C[C@@]12CC[C@]3(O)CO | 0% (inactive) | 108 | 81.5% (inactive) | 108% (inactive) | 49.2% (inactive) | 80.6% (inactive) | -28.1% (inactive) | 109 | 80.6 |  | 
15 | CN1CCN(C(=O)OC2c3nccnc3C(=O)N2c2ccc(Cl)cn2)CC1 (stereo not drawn) | 8% (inactive) | 91.5 | 108% (inactive) | 91.5% (inactive) | 106% (inactive) | 94.1% (inactive) | -3.97% (inactive) | 98.1 | 94.1 |  | 
16 | Cc1ccc(O)c(CN2CCN(c3ccccc3)CC2)c1 | 13% (inactive) | 94 | 88.5% (inactive) | 94% (inactive) | 101% (inactive) | 85.5% (inactive) | 11.5% (inactive) | 74 | 85.5 | -8.38% (inactive) | 1.33% (inactive)
17 | CC(C)C(=O)c1cn(Cc2ccccc2C#N)c2ccccc12 | 8% (inactive) | 98 | 100% (inactive) | 98% (inactive) | 97% (inactive) | 82.8% (inactive) | -7.5% (inactive) | 90.3 | 82.8 | -4.53% (inactive) | 3.97% (inactive)
18 | O=C(CCCOc1ccc(Cl)cc1Cl)N1CCC2(CC1)OCCO2 | 0% (inactive) | 106 | 96.5% (inactive) | 106% (inactive) | 93.3% (inactive) | 92.5% (inactive) | 11.1% (inactive) | 81.5 | 92.5 | -5% (inactive) | -2% (inactive)
19 | CC1=C(C(=O)N2CCC3(CC2)OCCO3)C2(CCC(C)CC2)OC1=O (stereo not drawn) | 0% (inactive) | 92.5 | 102% (inactive) | 92.5% (inactive) | 101% (inactive) | 98.4% (inactive) | -4.92% (inactive) | 103 | 98.4 | -0.77% (inactive) | 0.17% (inactive)
20 | CC(=O)N1CC(=O)Nc2ccc(Cl)cc2C1c1ccc(F)cc1 (stereo not drawn) | 0% (inactive) | 92.5 | 102% (inactive) | 92.5% (inactive) | 88.5% (inactive) | 97.5% (inactive) | 25.5% (inactive) | 72 | 97.5 | -3.29% (inactive) | -3.45% (inactive)
21 | CCNc1ccc(P(=S)(N(C)C)N(C)C)cc1 | 1% (inactive) | 91 | 93% (inactive) | 91% (inactive) | 115% (inactive) | 88.2% (inactive) | -16.7% (inactive) | 105 | 88.2 | -7.92% (inactive) | -4.6% (inactive)
22 | CC(=O)[C@H]1CC[C@H]2[C@@H]3CC[C@H]4C[C@H](O)CC[C@]4(C)[C@H]3C(=O)C[C@]12C | 0% (inactive) | 112 | 108% (inactive) | 112% (inactive) | 118% (inactive) | 104% (inactive) | 12.1% (inactive) | 92 | 104 |  | 
23 | CC(C)OC(=O)c1c(N)n(CC2CCCO2)c2nc3ccccc3nc12 (stereo not drawn) | 5% (inactive) | 86.5 | 92.5% (inactive) | 86.5% (inactive) | 102% (inactive) | 94.7% (inactive) | 4.96% (inactive) | 89.7 | 94.7 | -1.58% (inactive) | -3.17% (inactive)
24 | CC1CCN2c3nc4ccccn4c(=O)c3CC3(C(=O)N(C)C(=O)N(C)C3=O)C2C1 (stereo not drawn) | 0% (inactive) | 101 | 72.5% (inactive) | 101% (inactive) | 93% (inactive) | 93.5% (inactive) | -8.53% (inactive) | 102 | 93.5 | -1.32% (inactive) | 1.64% (inactive)
25 | CN(C)[C@@H]1C(=O)C(C(N)=O)=C(O)[C@@]2(O)C(=O)C3=C(O)c4c(O)ccc(Cl)c4[C@@](C)(O)C3C[C@@H]12 (stereo partly drawn) | 1% (inactive) | 119 | 104% (inactive) | 119% (inactive) | 104% (inactive) | 96.8% (inactive) | 2.32% (inactive) | 94.5 | 96.8 |  | 
26 | Cc1cc(C)c(C(=O)CN2CCOCC2)c(C)c1 | 2% (inactive) | 105 | 98.5% (inactive) | 105% (inactive) | 83.7% (inactive) | 74% (inactive) | -6.78% (inactive) | 80.7 | 74 | -5.19% (inactive) | -0.33% (inactive)
27 | COc1ccc(OC)c(C2=NOC(C(=O)N3CCC4(CC3)OCCO4)C2)c1 (stereo not drawn) | 7% (inactive) | 106 | 99% (inactive) | 106% (inactive) | 103% (inactive) | 99% (inactive) | 13% (inactive) | 86 | 99 | -6.49% (inactive) | 0.5% (inactive)
28 | CC(=NCc1cccnc1)c1c(O)n(Cc2ccccc2)c(=O)[nH]c1=O | 1% (inactive) | 91.5 | 90.5% (inactive) | 91.5% (inactive) | 92.6% (inactive) | 93.5% (inactive) | -4.79% (inactive) | 98.3 | 93.5 | -0.27% (inactive) | 2.95% (inactive)
29 | COC(=O)c1ccccc1-n1c(C)nc2ccccc2c1=O | 4% (inactive) | 90 | 105% (inactive) | 90% (inactive) | 111% (inactive) | 98.5% (inactive) | 3.37% (inactive) | 95.2 | 98.5 | -2.5% (inactive) | -5.97% (inactive)
30 | O=C(c1ccc2nc3ccc(Cl)cc3c(=O)n2c1)N1CCC2(CC1)OCCO2 | 12% (inactive) | 97.5 | 91.5% (inactive) | 97.5% (inactive) | 98% (inactive) | 96.7% (inactive) | 1.37% (inactive) | 95.4 | 96.7 | -3.87% (inactive) | 1.94% (inactive)
